Measurements reported in ChEMBL document CHEMBL3865815, “Synthesis, anti-cancer evaluation of benzenesulfonamide derivatives as potent tubulin-targeting agents” (Eur J Med Chem, 2016).
Converted amounts (≈) assume the structure as drawn. The source made the active and inactive calls. The calls are words filed in the database; no cut-off is given here.

Tests used:
[1] = Antiproliferative activity against human HCT116 cells after 72 hrs by MTT assay; type: functional, cell-based; conditions: HCT-116, 72 h
Outline: (§1)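 Cells grown in RPMI 1640 with heat-inactivated 10% FBS, 1 mmol/L sodium pyruvate and 2 mmol/L L-glutamine at 37 °C, 5% CO2. Seeded at 3.5×10^4 cells/mL and left 24 h, then exposed to compound for 72 h; DMSO control at 0.5% final. Surviving cells measured by MTT, OD 492/620 nm. IC50 taken from triplicate experiments.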

[2] = Antiproliferative activity against human PC3 cells after 72 hrs by MTT assay; type: functional, cell-based; conditions: PC-3, 72 h; outline: as §1
[3] = Antiproliferative activity against human HepG2 cells after 72 hrs by MTT assay; type: functional, cell-based; conditions: HepG2, 72 h; outline: as §1
[4] = Antiproliferative activity against human SKOV3 cells after 72 hrs by MTT assay; type: functional, cell-based; conditions: SK-OV-3, 72 h; outline: as §1
[5] = Antiproliferative activity against human K562 cells after 72 hrs by MTT assay; type: functional, cell-based; conditions: K562, 72 h; outline: as §1
[6] = Antiproliferative activity against human K562/A02 cells after 72 hrs by MTT assay; type: functional, cell-based; conditions: K562/A02, 72 h; outline: as §1
[7] = Antiproliferative activity against human KB cells after 72 hrs by MTT assay; type: functional, cell-based; outline: as §1
[8] = Antiproliferative activity against human KB/VCR cells after 72 hrs by MTT assay; type: functional, cell-based; outline: as §1
[9] = Antiproliferative activity against human MCF7 cells after 72 hrs by MTT assay; type: functional, cell-based; conditions: MCF7, 72 h; outline: as §1
[10] = Antiproliferative activity against human MCF7/ADR cells after 72 hrs by MTT assay; type: functional, cell-based; conditions: NCI/ADR-RES; outline: as §1
Bos taurus [11] = species on record: Bos taurus; assay: Inhibition of bovine tubulin assessed as induction of microtubule depolymerization at 1 uM preincubated with compound followed by GTP addition by spectrophotometric analysis
Outline: (§2)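 Bovine brain tubulin rich in microtubule-associated protein, 2 mg/mL, in 80 mM PIPES pH 6.9, 2 mM MgCl2, 0.5 mM EGTA and 5% glycerol, incubated with test agent or DMSO in cuvettes. Polymerization started with 1 mM GTP at 37 °C and followed by absorbance at 340 nm.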

A549 [12] = assay: Inhibition of alpha tubulin polymerization in human A549 cells at 200 nM by Hoechst 33258 staining based fluorescent microscopic analysis; type: cell-based
Outline: (§3)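 A549 cells treated 24 h with agent (200 nM or 50 nM) or DMSO control. α-Tubulin stained with primary antibody and DyLight488 secondary antibody, nuclei with Hoechst 33258. Imaged by fluorescence microscopy.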

A549 [13] = assay: Inhibition of alpha tubulin polymerization in human A549 cells at 50 nM by Hoechst 33258 staining based fluorescent microscopic analysis; type: cell-based; outline: as §3
Bos taurus [14] = species on record: Bos taurus; assay: Induction of bovine tubulin polymerization at 10 uM preincubated followed by GTP addition by spectrophotometric analysis; outline: as §2
SW480 [15] = assay: Induction of apoptosis in human SW480 cells assessed as early apoptotic cells at 50 nM after 24 hrs by propidium iodide-staining based FACS analysis (reference value: 3.41 %); type: functional
Outline: (§4)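 SW480 cells grown in 60 mm dishes to 70–80% confluence and treated 24 h, with DMSO as vehicle. All cells harvested, fixed in 70% alcohol and washed twice in cold PBS. Stained 30 min at 37 °C in 5 µg/ml propidium iodide, 100 µg/ml RNase and 0.2% Triton X-100, then analysed by flow cytometry.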

SW480 [16] = assay: Induction of apoptosis in human SW480 cells assessed as accumulation of cells at M2 quadrant at 50 nM after 24 hrs by propidium iodide-staining based FACS analysis (reference value: 96.68 %); type: functional; outline: as §4
[17] = Solubility of compound in pure water at 25 degC; type: physicochemical
Outline: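 Measured in pure water at 25 °C.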

Bos taurus [18] = species on record: Bos taurus; assay: Inhibition of bovine tubulin assessed as induction of microtubule depolymerization at 3 uM preincubated with compound followed by GTP addition by spectrophotometric analysis; outline: as §2

| SMILES | IC50 [1] [nM] | IC50 [2] [nM] | IC50 [3] [nM] | IC50 [4] [nM] | further results |
| --- | --- | --- | --- | --- | --- |
| O=S(=O)(c1ccc(-c2cnc(C3CC3)o2)cc1)N1CCCc2ccccc21 | 49 | 38 | 29 | 47 | – |
| O=S(=O)(c1ccc(-c2cnc(C3CC3)o2)cc1)N1CCSc2ccccc21 | 45 | 49 | 48 | 39 | – |
| O=[N+]([O-])c1ccc2c(c1)N(S(=O)(=O)c1ccc(-c3cnc(C4CC4)o3)cc1)CCCO2 | 133 | 119 | 149 | 53 | – |
| O=S(=O)(c1ccc(-c2cnc(C3CC3)o2)cc1)N1CCCOc2cc(F)ccc21 | 30 | 42 | 65 | 28 | IC50 [5]: 14 nM; IC50 [6]: 46 nM; IC50 [7]: 15 nM; IC50 [8]: 12 nM; IC50 [9]: 6 nM; IC50 [10]: 12 nM; inhibition (Bos taurus [11]): Active; inhibition (A549 [12]): Active |
| O=S1(=O)CCCN(S(=O)(=O)c2ccc(-c3cnc(C4CC4)o3)cc2)c2ccccc21 | 263 | 5880 | 2170 | 1620 | – |
| CC[C@]1(O)C[C@H]2CN(CCc3c([nH]c4ccccc34)[C@@](C(=O)OC)(c3cc4c(cc3OC)N(C=O)[C@H]3[C@@](O)(C(=O)OC)[C@H](OC(C)=O)[C@]5(CC)C=CCN6CC[C@]43[C@@H]65)C2)C1 [VINCRISTINE] | – | – | – | – | IC50 [5]: 4 nM; IC50 [6]: 926 nM; IC50 [7]: 36 nM; IC50 [8]: 871 nM; IC50 [9]: 29 nM; IC50 [10]: 308 nM; inhibition (A549 [13]): Active |
| CC(=O)O[C@H]1C(=O)[C@@]2(C)[C@H]([C@H](OC(=O)c3ccccc3)[C@]3(O)C[C@H](OC(=O)[C@H](O)[C@@H](NC(=O)c4ccccc4)c4ccccc4)C(C)=C1C3(C)C)[C@]1(OC(C)=O)CO[C@@H]1C[C@@H]2O | – | – | – | – | Activity (Bos taurus [14]): Active |
| COc1ccc2c(c1)N(S(=O)(=O)c1ccc(-c3cnc(C4CC4)o3)cc1)CCCO2 | 47 | 14 | 49 | 53 | – |
| Cc1ccc2c(c1)OCCCN2S(=O)(=O)c1ccc(-c2cnc(C3CC3)o2)cc1 | 766 | 241 | 795 | 179 | – |
| O=S(=O)(c1ccc(-c2cnc(C3CC3)o2)cc1)N1CCCCc2ccccc21 | 72 | 39 | 73 | 38 | – |
| O=S(=O)(c1ccc(-c2cnc(C3CC3)o2)cc1)N1CCCOc2ccc(F)cc21 | 24 | 18 | 36 | 15 | IC50 [5]: 8 nM; IC50 [6]: 13 nM; IC50 [7]: 7 nM; IC50 [8]: 7 nM; IC50 [9]: 21 nM; IC50 [10]: 20 nM; inhibition (Bos taurus [11]): Active; inhibition (A549 [12]): Active; Activity (SW480 [15]): 7.74%; Activity (SW480 [16]): 92.28%; solubility [17]: 10 µg/mL (≈ 24.1 µM) |
| Cc1ccc2c(c1)N(S(=O)(=O)c1ccc(-c3cnc(C4CC4)o3)cc1)CCCO2 | 29 | 41 | 31 | 34 | – |
| O=S(=O)(c1ccc(-c2cnc(C3CC3)o2)cc1)N1CCOc2ccccc21 | 71 | 77 | 58 | 47 | – |
| COc1cccc2c1C(=O)c1c(O)c3c(c(O)c1C2=O)C[C@@](O)(C(=O)CO)C[C@@H]3O[C@H]1C[C@H](N)[C@H](O)[C@H](C)O1 [DOXORUBICIN] | – | – | – | – | IC50 [5]: 6 nM; IC50 [6]: 5960 nM; IC50 [7]: 141 nM; IC50 [8]: 1290 nM; IC50 [9]: 140 nM; IC50 [10]: 2940 nM |
| O=S(=O)(c1ccc(-c2cnc(C3CC3)o2)cc1)N1CCCOc2ccc(Cl)cc21 | 39 | 18 | 28 | 19 | – |
| COC(=O)Nc1nc2cc(C(=O)c3cccs3)ccc2[nH]1 | – | – | – | – | inhibition (Bos taurus [18]): Active |
| O=S(=O)(c1ccc(-c2cnc(C3CC3)o2)cc1)N1CCC[S+]([O-])c2ccccc21 (centres undefined) | > 1000 | > 1000 | > 1000 | > 1000 | – |
| COc1ccc2c(c1)OCCCN2S(=O)(=O)c1ccc(-c2cnc(C3CC3)o2)cc1 | 223 | 271 | 229 | 185 | – |
| O=S(=O)(c1ccc(-c2cnc(C3CC3)o2)cc1)N1CCCOc2ccccc21 | 40 | 27 | 40 | 36 | – |
| O=[N+]([O-])c1ccc2c(c1)OCCCN2S(=O)(=O)c1ccc(-c2cnc(C3CC3)o2)cc1 | 145 | 72 | 71 | 120 | – |
| O=S(=O)(c1ccc(-c2cnc(C3CC3)o2)cc1)N1CCOCc2ccccc21 | 187 | 137 | 242 | 175 | – |
| Nc1ccc2c(c1)OCCCN2S(=O)(=O)c1ccc(-c2cnc(C3CC3)o2)cc1 | 87 | 33 | 100 | 56 | – |
| CN1CCN(S(=O)(=O)c2ccc(-c3cnc(C4CC4)o3)cc2)c2ccccc2C1 | 256 | 347 | 525 | 199 | – |
| O=S(=O)(c1ccc(-c2cnc(C3CC3)o2)cc1)N1CCCSc2ccccc21 | 88 | 34 | 27 | 49 | – |
